Source: article PMC3483416 (Archives of biochemistry and biophysics, 2012)
Where two headings read alike, the source gives them in different places. Each block holds one molecule with its values, some of them ahead of it. No end group written: not given here.

Tests used:
full-length human BclXL = full-length human BclXL (Homo sapiens, UniProt Q07817); assay: ITC: binding of Bid_BH3 peptide to full-length BclXL at varying pH; conditions: for TΔS / ΔH / ΔG: 25 °C, ± SD, n at least 3; for TΔS: TΔS=ΔH-ΔG; for ΔG: ΔG=RTlnKd
Chain of full-length human BclXL (Q07817 whole entry, the tested form may be a part): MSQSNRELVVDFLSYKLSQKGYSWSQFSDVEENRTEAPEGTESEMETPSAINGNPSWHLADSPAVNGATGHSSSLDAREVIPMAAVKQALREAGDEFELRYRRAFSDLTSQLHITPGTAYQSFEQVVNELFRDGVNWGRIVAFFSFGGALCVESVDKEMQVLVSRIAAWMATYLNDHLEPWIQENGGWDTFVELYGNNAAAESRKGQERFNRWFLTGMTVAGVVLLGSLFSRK
Method in brief: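 20-mer BH3 peptide (human Bid residues 81–100, gravimetric concentration) at 0.5–1 mM, titrated in 25 × 10 μl injections into 50 μM full-length human BclXL at 25 °C. Buffers 50 mM acetate pH 4, phosphate pH 6, Tris pH 8 or CAPS pH 10, each with 100 mM NaCl, 1 mM EDTA and 5 mM β-mercaptoethanol. Dilution heats subtracted. Kd and ΔH from a one-site fit; TΔS = ΔH − ΔG. Proton coupling assessed from buffer ionization-enthalpy dependence. ≥3 repeats.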

[1] = target: T1, Full-length human BclXL (residues 1-233) (human, UniProt Q07817-1 1-233); assay: ITC
T1 sequence (Q07817 whole entry, the tested form may be a part): as above

[2] = target: T1, Full-length human BclXL (residues 1-233); assay: ITC; remark: listed apart in the source
[3] = target: T1, Full-length human BclXL (residues 1-233); assay: ITC; remark: listed apart in the source
[4] = target: T1, Full-length human BclXL (residues 1-233); assay: ITC; remark: listed apart in the source

TΔS (full-length human BclXL; pH 4, acetate): -2.15 ± 0.03 kcal/mol | ΔH (full-length human BclXL; pH 4, acetate): -9.09 ± 0.20 kcal/mol | ΔG (full-length human BclXL; pH 4, acetate): -6.94 ± 0.08 kcal/mol | optimum pH of ligand binding (full-length human BclXL; pH 4-10): optimally occurs at pH 6 | TΔS (full-length human BclXL; pH 6, phosphate): -5.48 ± 0.15 kcal/mol | ΔH (full-length human BclXL; pH 6, phosphate): -13.66 ± 0.32 kcal/mol | ΔG (full-length human BclXL; pH 6, phosphate): -8.17 ± 0.09 kcal/mol | TΔS (full-length human BclXL; pH 8, Tris): -11.58 ± 0.29 kcal/mol | ΔH (full-length human BclXL; pH 8, Tris): -18.39 ± 0.53 kcal/mol | ΔG (full-length human BclXL; pH 8, Tris): -6.80 ± 0.04 kcal/mol | TΔS (full-length human BclXL; pH 10, CAPS): -10.13 ± 0.31 kcal/mol | ΔH (full-length human BclXL; pH 10, CAPS): -16.54 ± 0.47 kcal/mol | ΔG (full-length human BclXL; pH 10, CAPS): -6.40 ± 0.02 kcal/mol
Molecule: DIIRNIARHLAQVGDSMDRS [Bid_BH3 peptide]

Kd [1]: 8.3 µM | dH [1]: -9.09 kcal/mol | Kd [2]: 10.4 µM | dH [2]: -18.4 kcal/mol | Kd [3]: 1.03 µM | dH [3]: -13.7 kcal/mol | Kd [4]: 20.5 µM | dH [4]: -16.5 kcal/mol
Molecule: DIIRNIARHLAQVGDSMDRS [Bid_BH3 peptide (20-mer spanning residues 81-100, the BH3 domain within human Bid)]
